28 compounds from ChEMBL document CHEMBL1687912, “Sugar-based enantiomeric and conformationally constrained pyrrolo[2,1-c][1,4]-benzodiazepines as potential GABAA ligands” (J Med Chem, 2011) can be followed below.

Each structure is given as a SMILES string.

The species named for this assay is Rattus norvegicus. The experiment in a line: Displacement of [3H]flunitrazepam from GABAA receptor in rat cortical membrane assessed as [3H]flunitrazepam binding at 100 uM after 90 mins by scintillation counting. It counts as cell membranes. The procedure, abridged:
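Rat frontal cortex membranes (sucrose homogenate, ultracentrifuged pellets in 50 mM Tris-HCl pH 7.4), 0.3 mg protein per tube, incubated 90 min at 4 °C with 1 nM [3H]flunitrazepam ± 100 μM test compound (final; benzyl-sugar analogues from ethanol stock). Nonspecific binding with 100 μM flumazenil. Rapid GF/B filtration, ice-cold buffer washes, scintillation counting; expressed as % specific binding; three independent experiments in triplicate.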
Take `CN1C(=O)[C@H]2C[C@@]3(CN2C(=O)c2ccccc21)O[C@H](COCc1ccccc1)[C@@H](OCc1ccccc1)[C@@H]3OCc1ccccc1`: the Activity was found to be 96.4%. `CN1C(=O)[C@H]2C[C@@]3(CN2C(=O)c2cc(Br)ccc21)O[C@H](COCc1ccccc1)[C@@H](OCc1ccccc1)[C@@H]3OCc1ccccc1`: the Activity stood at 111%.

Take `CN1C(=O)[C@@H]2C[C@]3(CN2C(=O)c2cc(Br)ccc21)O[C@@H](CO)[C@H](O)[C@H]3O`: the Activity is 82.2%.

`O=C1Nc2ccccc2C(=O)N2CCC[C@H]12`: the Activity stood at 97%. Turning to `O=C1Nc2ccc([N+](=O)[O-])cc2C(=O)N2C[C@@]3(C[C@@H]12)O[C@@H](COCc1ccccc1)[C@H](OCc1ccccc1)[C@H]3OCc1ccccc1`, the Activity worked out at 69.6%. Consider `O=C1Nc2ccccc2C(=O)N2C[C@]3(C[C@H]12)O[C@H](CO)[C@@H](O)[C@@H]3O`, for which the Activity was found to be 78.2%. On to `CN1C(=O)[C@@H]2C[C@]3(CN2C(=O)c2cc(Cl)ccc21)O[C@@H](CO)[C@H](O)[C@H]3O`, for which the Activity amounted to 77%. Regarding `Nc1ccc2c(c1)C(=O)N1C[C@@]3(C[C@H]1C(=O)N2)O[C@@H](CO)[C@H](O)[C@H]3O`, the Activity was found to be 73.9%. As for `CN1C(=O)[C@H]2C[C@@]3(CN2C(=O)c2cc(Br)ccc21)O[C@H](CO)[C@@H](O)[C@@H]3O`, the Activity stood at 84.2%.

With `O=C1Nc2ccc([N+](=O)[O-])cc2C(=O)N2C[C@]3(C[C@H]12)O[C@H](COCc1ccccc1)[C@@H](OCc1ccccc1)[C@@H]3OCc1ccccc1`, the Activity was 101%.

Take `CN1C(=O)[C@H]2C[C@@]3(CN2C(=O)c2cc(N)ccc21)O[C@H](CO)[C@@H](O)[C@@H]3O`: the Activity is 70.6%. For `CN1C(=O)[C@H]2C[C@@]3(CN2C(=O)c2cc(Cl)ccc21)O[C@H](COCc1ccccc1)[C@@H](OCc1ccccc1)[C@@H]3OCc1ccccc1` the value was 92.9%; for `CN1C(=O)[C@H]2C[C@@]3(CN2C(=O)c2ccccc21)O[C@H](CO)[C@@H](O)[C@@H]3O`, 93%; for `CN1C(=O)[C@@H]2CCCN2C(=O)c2cc([N+](=O)[O-])ccc21`, 63.4%.

For `O=C1Nc2ccccc2C(=O)N2C[C@]3(C[C@H]12)O[C@H](COCc1ccccc1)[C@@H](OCc1ccccc1)[C@@H]3OCc1ccccc1`, the Activity came to 112%. For `CN1C(=O)[C@@H]2C[C@]3(CN2C(=O)c2ccccc21)O[C@@H](CO)[C@H](O)[C@H]3O` the value was 112%; for `O=C1Nc2ccccc2C(=O)N2CCC[C@@H]12`, 95.5%; for `O=C1Nc2ccccc2C(=O)N2C[C@@]3(C[C@@H]12)O[C@@H](CO)[C@H](O)[C@H]3O`, 110%. For the compound `Nc1ccc2c(c1)C(=O)N1C[C@]3(C[C@@H]1C(=O)N2)O[C@H](CO)[C@@H](O)[C@@H]3O`, the Activity was found to be 80.2%.

For `CN1C(=O)[C@@H]2C[C@]3(CN2C(=O)c2cc(Br)ccc21)O[C@@H](COCc1ccccc1)[C@H](OCc1ccccc1)[C@H]3OCc1ccccc1`, the Activity was 93.2%. To `CN1C(=O)[C@@H]2C[C@]3(CN2C(=O)c2cc(Cl)ccc21)O[C@@H](COCc1ccccc1)[C@H](OCc1ccccc1)[C@H]3OCc1ccccc1` belongs 82.3%. To `CN1C(=O)[C@@H]2C[C@]3(CN2C(=O)c2cc([N+](=O)[O-])ccc21)O[C@@H](COCc1ccccc1)[C@H](OCc1ccccc1)[C@H]3OCc1ccccc1` belongs 82.8%. To `O=C1Nc2ccccc2C(=O)N2C[C@@]3(C[C@@H]12)O[C@@H](COCc1ccccc1)[C@H](OCc1ccccc1)[C@H]3OCc1ccccc1` belongs 96.3%. For `CN1C(=O)[C@@H]2C[C@]3(CN2C(=O)c2ccccc21)O[C@@H](COCc1ccccc1)[C@H](OCc1ccccc1)[C@H]3OCc1ccccc1`, the Activity is 106%. As to `CN1C(=O)[C@@H]2C[C@]3(CN2C(=O)c2cc(N)ccc21)O[C@@H](CO)[C@H](O)[C@H]3O`, the Activity is 83.5%. To `CN1C(=O)[C@H]2C[C@@]3(CN2C(=O)c2cc(Cl)ccc21)O[C@H](CO)[C@@H](O)[C@@H]3O` belongs 73.7%. Consider `CN1C(=O)[C@H]2CCCN2C(=O)c2cc([N+](=O)[O-])ccc21`, for which the Activity is 80.2%. Regarding `CN1C(=O)[C@H]2C[C@@]3(CN2C(=O)c2cc([N+](=O)[O-])ccc21)O[C@H](COCc1ccccc1)[C@@H](OCc1ccccc1)[C@@H]3OCc1ccccc1`, the Activity was 74.9%.
